One compound from ChEMBL document CHEMBL4837245, “Discovery of VU6028418: A Highly Selective and Orally Bioavailable M4 Muscarinic Acetylcholine Receptor Antagonist” (ACS Med Chem Lett, 2021) can be followed below.

The term EC50 denotes the concentration needed to bring the measured effect to its halfway point. The IC50 is the midpoint of a concentration-inhibition curve. What is called inhibition is the drop in the measured response relative to a control, in per cent. One may read the bioavailability as dose-corrected exposure relative to a reference, in per cent. By AUC is commonly meant concentration integrated over time. What is called Cmax is the maximum level reached in the sampled fluid or tissue. The term Tmax denotes the time from dosing to the highest level. By Emax is commonly meant the maximal effect, on the per cent scale that the assay sets.

In data set [1] the target is T1, CYP3A4 (Homo sapiens, UniProt P08684). As to the kind of experiment: Induction of CYP3A4 in human hepatocytes. The class given is ADME, cell-based, Hepatocyte.
Data set [2] concerns the target T2, Muscarinic acetylcholine receptor M2 (Homo sapiens, UniProt P08172).
T2 sequence (P08172 whole entry): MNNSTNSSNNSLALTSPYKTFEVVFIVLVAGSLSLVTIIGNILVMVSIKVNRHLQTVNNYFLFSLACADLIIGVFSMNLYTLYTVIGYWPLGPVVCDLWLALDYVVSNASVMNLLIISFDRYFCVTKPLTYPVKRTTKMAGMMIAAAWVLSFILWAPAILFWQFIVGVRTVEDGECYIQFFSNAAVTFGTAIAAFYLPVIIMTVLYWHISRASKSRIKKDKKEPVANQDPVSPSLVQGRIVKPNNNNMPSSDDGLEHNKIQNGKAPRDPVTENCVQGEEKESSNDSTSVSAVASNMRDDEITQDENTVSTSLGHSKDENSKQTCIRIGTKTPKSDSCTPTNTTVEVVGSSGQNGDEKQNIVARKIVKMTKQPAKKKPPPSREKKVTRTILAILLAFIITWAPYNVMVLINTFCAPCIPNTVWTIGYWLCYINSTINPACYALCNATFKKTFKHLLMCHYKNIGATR
As to the kind of experiment: Antagonist activity at human muscarinic M2 receptor expressed in CHO cells co-expressing Gqi5 assessed as inhibition of acetylcholine-induced calcium mobilization. In kind it is functional, cell-based. In a few lines: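 CHO cells stably transfected with the given human mAChR subtype. Compound added before an EC80 concentration of acetylcholine; antagonism read as calcium mobilization. One independent determination in triplicate.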
On the technique in general: A change in cytosolic calcium serves as a functional read-out for many receptors and channels.

Another data set addresses hERG (Homo sapiens, UniProt Q12809). The data set is described as follows: Inhibition of human ERG at 10 uM relative to control.
Data set [3] concerns Rattus norvegicus. The data set is described as follows: Effect on haloperidol-induced catalepsy in rat assessed as reduction in mean latency to withdraw at 0.3 mg/kg, po (reference value: 43.4 +/- 4.3 sec). The class given is functional. An outline of the steps: (§1)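 Rat haloperidol-induced catalepsy model with oral test dosing at 0.3, 1 and 3 mg/kg alongside vehicle-treated controls. Read-out is latency to withdraw, also expressed as % reversal of catalepsy. Groups compared by ANOVA.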

Data set [4] can be described thus: Kinetic solubility of compound at pH 6.8. In kind it is physicochemical. The following applies: buffer, read-out: Kinetic_solubility. In a few lines: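 Kinetic solubility measured at pH 6.8.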
Data set [5] can be described thus: Oral bioavailability in CD-1 mouse at 3 mg/kg measured upto 24 hrs by LC-MS/MS analysis. In kind it is ADME, organism-based. The following applies: in vivo. In a few lines:
(§2)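 Single iv and oral (suspension) dosing; iv/po doses 1/10 mg/kg in SD rat, 1/3 mg/kg in CD-1 mouse and beagle dog. Plasma PK parameters are means from two to three animals per species.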

Data set [6] in a line: AUC (0 to infinity) in Sprague-Dawley rat at 10 mg/kg, po measured upto 24 hrs by LC-MS/MS analysis. In kind it is ADME, organism-based. The arrangement: route oral, dose 10 mg/kg, time <=24. The following applies: in vivo. In a few lines:
as §2

Data set [7] in a line: Volume of distribution at steady state in Sprague-Dawley rat at 1.0 mg/kg, iv measured upto 24 hrs by LC-MS/MS analysis. The class given is ADME, organism-based. Conditions: in vivo, read-out: Vdss. In a few lines:
(§3)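 Pharmacokinetics in Sprague-Dawley rat, CD-1 mouse and beagle dog. Intravenous dose was 1 mg/kg in each species. Oral doses were given as a suspension: 10 mg/kg in rat, 3 mg/kg in mouse and dog. Each parameter is the mean of two to three animals.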

Data set [8] has as its target T3, Muscarinic acetylcholine receptor M4 (Homo sapiens, UniProt P08173).
T3 sequence (P08173 whole entry): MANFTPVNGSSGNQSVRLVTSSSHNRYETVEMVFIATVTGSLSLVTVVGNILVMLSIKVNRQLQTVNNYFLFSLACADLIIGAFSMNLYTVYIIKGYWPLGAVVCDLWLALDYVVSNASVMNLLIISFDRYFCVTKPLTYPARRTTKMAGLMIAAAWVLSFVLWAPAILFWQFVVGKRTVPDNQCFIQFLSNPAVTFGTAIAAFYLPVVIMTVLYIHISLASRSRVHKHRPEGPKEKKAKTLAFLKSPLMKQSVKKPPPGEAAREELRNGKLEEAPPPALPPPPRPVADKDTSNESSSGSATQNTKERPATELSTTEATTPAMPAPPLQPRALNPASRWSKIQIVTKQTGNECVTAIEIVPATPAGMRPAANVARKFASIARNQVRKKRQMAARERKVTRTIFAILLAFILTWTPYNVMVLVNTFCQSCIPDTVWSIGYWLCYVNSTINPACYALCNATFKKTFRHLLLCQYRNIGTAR
The data set is described as follows: Antagonist activity at human muscarinic acetylcholine M4 receptor expressed in CHO cells assessed as inhibition of acetylcholine-induced calcium mobilization. The class given is functional, cell-based. Conditions: read-out: IC50.

The test system of data set [9] is Rattus norvegicus. The data set is described as follows: Reversal of haloperidol-induced catalepsy in rat at 3 mg/kg, po relative to control. In kind it is functional. An outline of the steps: as §1
Data set [10] in a line: Cmax in Sprague-Dawley rat at 10 mg/kg, po measured upto 24 hrs by LC-MS/MS analysis. The class given is ADME, organism-based. Also noted: route oral, dose 10 mg/kg, time <=24. Conditions: in vivo. An outline of the steps:
as §2

A short description of data set [11]: Antagonist activity at human muscarinic acetylcholine M4 receptor expressed in CHO cells assessed as inhibition of acetylcholine-induced calcium mobilization relative to control. The class given is cell-based. Conditions: concentration not given here. The arrangement: concentration or dose not given beside the values. An outline of the steps:
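CHO cells stably transfected with human M4 were pretreated with the compound, then stimulated with an EC80 concentration of acetylcholine. The response was read as calcium mobilization, and IC50 was derived from the concentration-response. Each experiment was run in triplicate.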

A short description of data set [12]: Tmax in CD-1 mouse at 3 mg/kg, po measured upto 24 hrs by LC-MS/MS analysis. In kind it is ADME, organism-based. The following applies: in vivo. An outline of the steps:
as §3

In data set [13] the target is T4, Muscarinic acetylcholine receptor M4 (Rattus norvegicus, UniProt P08485).
T4 sequence (P08485 whole entry): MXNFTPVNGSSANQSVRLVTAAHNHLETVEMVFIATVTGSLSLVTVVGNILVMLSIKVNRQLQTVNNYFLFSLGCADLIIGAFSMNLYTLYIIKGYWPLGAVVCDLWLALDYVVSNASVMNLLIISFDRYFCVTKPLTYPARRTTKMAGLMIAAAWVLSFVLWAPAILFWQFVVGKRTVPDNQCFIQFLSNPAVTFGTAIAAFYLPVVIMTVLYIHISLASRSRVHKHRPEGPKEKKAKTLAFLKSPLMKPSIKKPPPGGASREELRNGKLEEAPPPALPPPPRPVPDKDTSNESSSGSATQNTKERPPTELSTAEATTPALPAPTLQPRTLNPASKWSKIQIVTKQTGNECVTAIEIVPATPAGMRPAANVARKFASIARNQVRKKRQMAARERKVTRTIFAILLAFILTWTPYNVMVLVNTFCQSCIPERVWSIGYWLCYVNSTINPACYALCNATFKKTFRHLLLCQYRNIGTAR
As to the kind of experiment: Displacement of [3H]NMS from rat muscarinic receptor M4 expressed in CHO cell membranes incubated for 3 hrs by radiometric scintillation counting analysis. Also noted: species or system Cell membrane.

In another data set the target is Cytochrome P450 2C9 (Homo sapiens, UniProt P11712). As to the kind of experiment: Time dependent inhibition of CYP2C9 (unknown origin). The class given is ADME.
Data set [14] has as its target T1, CYP3A4. The data set is described as follows: Induction of CYP3A4 in human hepatocytes relative to control. In kind it is ADME, cell-based, Hepatocyte.
Data set [15] can be described thus: Elimination half life in Beagle dog at 1 mg/kg, iv measured upto 24 hrs by LC-MS/MS analysis. In kind it is ADME, organism-based, Canis lupus familiaris. Conditions: in vivo, read-out: beta t1/2 (converted). In a few lines: as §2
The nature of data set [16]: Volume of distribution at steady state in CD-1 mouse at 1.0 mg/kg, iv measured upto 24 hrs by LC-MS/MS analysis. The class given is ADME, organism-based. The following applies: in vivo, read-out: Vdss. An outline of the steps: as §3

The structures appear in SMILES notation. Values after ≈ are worked out from the molar mass of the structure shown. A value given as a limit tells only on which side of the number the result lay.

T1 sequence (P08684 whole entry): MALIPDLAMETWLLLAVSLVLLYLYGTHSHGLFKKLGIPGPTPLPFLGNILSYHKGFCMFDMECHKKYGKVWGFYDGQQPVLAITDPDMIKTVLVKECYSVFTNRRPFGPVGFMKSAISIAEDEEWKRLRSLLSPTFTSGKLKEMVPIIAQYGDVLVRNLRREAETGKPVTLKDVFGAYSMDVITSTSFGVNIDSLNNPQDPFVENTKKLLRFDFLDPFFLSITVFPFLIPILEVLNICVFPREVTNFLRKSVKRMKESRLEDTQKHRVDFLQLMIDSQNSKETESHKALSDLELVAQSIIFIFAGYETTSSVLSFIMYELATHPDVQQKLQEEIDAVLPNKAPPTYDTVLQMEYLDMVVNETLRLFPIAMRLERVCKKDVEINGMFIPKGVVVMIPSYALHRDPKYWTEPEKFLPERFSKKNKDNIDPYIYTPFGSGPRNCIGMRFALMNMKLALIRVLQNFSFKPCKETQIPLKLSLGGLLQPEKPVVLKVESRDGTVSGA
Sequence of Cytochrome P450 2C9 (P11712 whole entry): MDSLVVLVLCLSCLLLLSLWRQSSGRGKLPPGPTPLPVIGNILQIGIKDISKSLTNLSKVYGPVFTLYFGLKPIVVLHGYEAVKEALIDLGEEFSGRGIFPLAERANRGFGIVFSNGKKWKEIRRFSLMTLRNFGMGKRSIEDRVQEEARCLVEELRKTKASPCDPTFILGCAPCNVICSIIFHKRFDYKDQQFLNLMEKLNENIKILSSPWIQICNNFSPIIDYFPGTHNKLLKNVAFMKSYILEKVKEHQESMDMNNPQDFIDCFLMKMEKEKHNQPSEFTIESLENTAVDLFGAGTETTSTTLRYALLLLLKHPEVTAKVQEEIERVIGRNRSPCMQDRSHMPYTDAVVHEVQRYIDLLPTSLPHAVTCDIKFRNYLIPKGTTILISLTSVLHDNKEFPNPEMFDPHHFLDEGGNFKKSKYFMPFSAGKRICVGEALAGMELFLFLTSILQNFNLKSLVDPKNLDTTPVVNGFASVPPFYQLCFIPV
Sequence of hERG (Q12809 whole entry): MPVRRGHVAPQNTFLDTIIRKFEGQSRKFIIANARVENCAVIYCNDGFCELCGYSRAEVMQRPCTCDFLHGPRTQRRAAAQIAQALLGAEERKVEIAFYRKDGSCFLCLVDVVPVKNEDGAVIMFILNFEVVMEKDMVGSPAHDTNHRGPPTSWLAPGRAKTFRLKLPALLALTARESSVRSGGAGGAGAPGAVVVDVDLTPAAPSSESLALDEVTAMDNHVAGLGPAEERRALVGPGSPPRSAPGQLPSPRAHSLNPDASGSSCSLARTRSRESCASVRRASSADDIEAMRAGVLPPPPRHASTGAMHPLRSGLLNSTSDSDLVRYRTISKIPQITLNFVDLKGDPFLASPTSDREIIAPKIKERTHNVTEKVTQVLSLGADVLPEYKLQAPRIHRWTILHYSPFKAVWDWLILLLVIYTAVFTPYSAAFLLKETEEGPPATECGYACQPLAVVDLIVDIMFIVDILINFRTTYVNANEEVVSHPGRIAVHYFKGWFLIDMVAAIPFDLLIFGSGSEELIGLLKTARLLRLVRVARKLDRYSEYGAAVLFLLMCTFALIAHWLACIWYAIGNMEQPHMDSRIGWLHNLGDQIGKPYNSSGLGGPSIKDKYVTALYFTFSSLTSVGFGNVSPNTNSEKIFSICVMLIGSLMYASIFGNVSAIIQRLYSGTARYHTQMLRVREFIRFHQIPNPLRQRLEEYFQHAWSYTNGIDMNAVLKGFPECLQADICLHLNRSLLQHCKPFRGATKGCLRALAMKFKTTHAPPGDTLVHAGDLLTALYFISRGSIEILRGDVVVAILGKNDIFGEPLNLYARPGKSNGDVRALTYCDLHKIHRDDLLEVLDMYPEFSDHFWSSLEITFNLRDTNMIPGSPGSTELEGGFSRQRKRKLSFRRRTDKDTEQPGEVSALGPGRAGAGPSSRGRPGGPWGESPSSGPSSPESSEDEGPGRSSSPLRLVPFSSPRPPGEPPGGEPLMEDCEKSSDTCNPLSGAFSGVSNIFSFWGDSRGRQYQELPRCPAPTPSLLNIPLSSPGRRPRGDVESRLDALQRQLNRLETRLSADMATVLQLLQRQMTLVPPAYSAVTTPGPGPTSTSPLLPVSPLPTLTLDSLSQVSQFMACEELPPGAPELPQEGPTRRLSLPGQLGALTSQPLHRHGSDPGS

`Fc1cc(F)c(F)c(-c2ccc(N[C@H]3C[C@@H]4CN(CC5CCOCC5)C[C@@H]4C3)nn2)c1` yielded a concentration giving a half-maximal response (EC50) at CYP3A4 [1] of 1900 nM. The half-inhibitory concentration (IC50) is 3500 nM in data set [2], 4.1 nM in data set [8], 145 nM in data set [13] and greater than 100000 nM on Cytochrome P450 2C9. Moreover, on hERG, the inhibition at 10 µM was 61%. Besides, the Activity in the data set with Rattus norvegicus [3] was 32 s; in the data set on Rattus norvegicus [9], 65.2%. The solubility kinetic in [4] is 85.1 µM (≈ 36.8 µg/mL). Besides, the bioavailability in data set [5] was no less than 100%. In addition, the AUC in data set [6] is 30000 ng·h/mL. Moreover, the Vd in [7] turned out to be 6.7 L/kg; in data set [16], 10.6 L/kg. In [10], this compound registered a Cmax of 17000 ng/mL. Further, the inhibition in data set [11] and in data set [11] (tested as the 2H-labelled form) was 3% in each case. The Tmax in [12] is 6.67 h. On CYP3A4 [14], this compound returned an Emax of 2.1%. The half-life in data set [15] is 15 h.
